Assay results: ChEMBL document CHEMBL1795313, “Synthesis and antimicrobial activities of hexahydroimidazo[1,5-a]pyridinium bromides with varying benzyl substituents” (Eur J Med Chem, 2011)

Legend:
[1] = test system: Staphylococcus epidermidis; assay: Antimicrobial activity against Staphylococcus epidermidis ATCC 12228 after 18 hrs by microdilution method; assay type: functional; conditions: ATCC 12228, 18 h
Method in brief: (§1)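 Broth microdilution per NCCLS M7-A4. Stocks kept on nutrient agar at 4 °C. Overnight cultures in double-strength Mueller-Hinton broth, adjusted to 10⁸ cfu/mL against McFarland 0.5. Compounds serially diluted in sterile distilled water (400 down to 0.78). Incubated at 37 °C for 18 h. MIC taken as the first well without turbidity. Wells without organism and water/medium growth controls included.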

Escherichia coli = assay: Antimicrobial activity against Escherichia coli ATCC 8739 after 18 hrs by microdilution method; assay type: functional; conditions: ATCC 8739, 18 h; method in brief: as §1
Candida albicans = assay: Antifungal activity against Candida albicans ATCC 10231 after 18 hrs by microdilution method; assay type: functional
Method in brief: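 Yeast broth microdilution per NCCLS M27-A. Stock kept on potato dextrose agar at 4 °C. Suspension in double-strength yeast glucose broth, adjusted to 10⁸ cfu/mL by McFarland 0.5. Water-based twofold series (400 down to 0.78) used. Incubated at 37 °C for 18 h. MIC is the lowest concentration with no visible turbidity.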

Staphylococcus aureus = assay: Antimicrobial activity against Staphylococcus aureus 6538/P after 18 hrs by microdilution method; assay type: functional; method in brief: as §1
Pichia kudriavzevii = assay: Antifungal activity against Candida krusei ATCC 6258 after 18 hrs by microdilution method; assay type: functional
Method in brief: (§2)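 NCCLS M27-A broth microdilution for yeast. Two-fold series from 400 to 0.78 made in sterile distilled water. Inoculum in double-strength yeast glucose broth, adjusted to 10⁸ cfu/mL (McFarland 0.5). Incubated 37 °C, 18 h. MIC taken as the first well without turbidity. Medium-only and water-plus-medium controls.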

Klebsiella pneumoniae = assay: Antimicrobial activity against Klebsiella pneumoniae CCM 2318 after 18 hrs by microdilution method; assay type: functional; conditions: CCM 2318, 18 h
Method in brief: as §2, with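 “M7-A4” for “M27-A”, “microdilution.” for “microdilution for yeast.”, “Overnight bacteria” for “Inoculum”, “Mueller-Hinton” for “yeast glucose”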

Salmonella typhimurium = assay: Antimicrobial activity against Salmonella Typhimurium CCM 5445 after 18 hrs by microdilution method; assay type: functional, Salmonella enterica subsp. enterica serovar Typhimurium; conditions: Salmonella enterica, CCM 5445, 18 h
Method in brief: as §2, with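 “M7-A4” for “M27-A”, “microdilution.” for “microdilution for yeast.”, “Overnight bacteria” for “Inoculum”, “Mueller-Hinton” for “yeast glucose”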

Proteus vulgaris = assay: Antimicrobial activity against Proteus vulgaris ATCC 6897 after 18 hrs by microdilution method; assay type: functional; conditions: ATCC 6897, 18 h
Method in brief: as §2, with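 “M7-A4” for “M27-A”, “microdilution.” for “microdilution for yeast.”, “Overnight bacteria” for “Inoculum”, “Mueller-Hinton” for “yeast glucose”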

[2] = Acute toxicity in po dosed Swiss albino mouse after 24 hrs; assay type: organism-based; conditions: in vivo
Method in brief: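 Mice dosed orally, 5 male and 5 female per group; limit test at 2000 mg/kg, plus classical LD50 test; toxic responses and deaths recorded over 24 h; LD50 derived from lethality.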

Bacillus cereus = assay: Antimicrobial activity against Bacillus cereus CCM 99 after 18 hrs by microdilution method; assay type: functional; conditions: CCM 99, 18 h
Method in brief: as §2, with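 “M7-A4” for “M27-A”, “microdilution.” for “microdilution for yeast.”, “Overnight bacteria” for “Inoculum”, “Mueller-Hinton” for “yeast glucose”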

Micrococcus luteus = assay: Antimicrobial activity against Micrococcus luteus ATCC 9341 after 18 hrs by microdilution method; assay type: functional; conditions: ATCC 9341, 18 h
Method in brief: as §2, with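 “M7-A4” for “M27-A”, “microdilution.” for “microdilution for yeast.”, “Overnight bacteria” for “Inoculum”, “Mueller-Hinton” for “yeast glucose”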

Molecule | MIC [1] [µg/mL] | MIC (Escherichia coli) [µg/mL] | MIC (Candida albicans; ATCC 10231, 18 h) [µg/mL] | MIC (Staphylococcus aureus) [µg/mL] | MIC (Pichia kudriavzevii) [µg/mL] | MIC (Candida albicans) [µg/mL] | MIC (Klebsiella pneumoniae) [µg/mL] | MIC (Salmonella typhimurium) [µg/mL] | MIC (Proteus vulgaris) [µg/mL] | LD50 at 24 h [2] [mg/kg] | MIC (Bacillus cereus) [µg/mL] | MIC (Pichia kudriavzevii; ATCC 6258, 18 h) [µg/mL] | MIC (Micrococcus luteus) [µg/mL]
Cc1cc(C)c(CN2C=[N+](Cc3c(C)cc(C)cc3C)C3CCCCC32)c(C)c1.[Cl-] (stereo not given) | 1600 | 1600 | 1600 | 100 | – | – | – | – | – | – | – | – | –
NYSTATIN | – | – | – | – | 3.12 | 6.25 | – | – | – | – | – | – | –
FC(F)(F)c1ccc(C[N+]2=CN3CCCCC3C2)cc1.[Br-] (stereo not given) | 0.78 | 0.78 | 0.78 | 1.56 | – | – | 12.5 | 0.78 | 6.25 | 824 | 3.12 | 0.78 | 0.78
Cc1cc(C)c(C[n+]2cn(C)c3ccccc32)c(C)c1.[Cl-] | 1600 | 1600 | 1600 | 1600 | – | – | – | – | – | – | – | – | –
Cc1cc(C)c(C)c(C[N+]2=CN3CCCCC3C2)c1C.[Br-] (stereo not given) | 6.25 | 50 | 50 | 50 | – | – | 200 | 50 | 6.25 | 1950 | 100 | 6.25 | 12.5
Cc1cc(C)c(C[N+]2=CN3CCCCC3C2)c(C)c1.[Br-] (stereo not given) | 25 | 200 | 50 | 50 | – | – | 200 | 100 | 50 | 758 | 200 | 12.5 | 6.25
Cc1c(C)c(C)c(C[N+]2=CN3CCCCC3C2)c(C)c1C.[Br-] (stereo not given) | 3.12 | 12.5 | 50 | 25 | – | – | 50 | 12.5 | 6.25 | 1110 | 12.5 | 3.12 | 12.5
Clc1ccc(C[N+]2=CN3CCCCC3C2)cc1.[Br-] (stereo not given) | 0.78 | 3.12 | 0.78 | 1.56 | – | – | 12.5 | 0.78 | 6.25 | > 2000 | 3.12 | 0.78 | 0.78
